ChEMBL document CHEMBL5325487, “Suramin analogues protect cartilage against osteoarthritic breakdown by increasing levels of tissue inhibitor of metalloproteinases 3 (TIMP-3) in the tissue” (Bioorg Med Chem, 2023)
Calls of active or inactive are those of the source. The calls are words filed in the database; no cut-off is given here.

Key:
[1] = target: T1, Metalloproteinase inhibitor 3 (Homo sapiens, UniProt P35625); assay: Binding affinity to FLAG-tagged human TIMP3 expressed in HEK293 cells assessed as dissociation constant; format: cell-based
T1 sequence (P35625 whole entry): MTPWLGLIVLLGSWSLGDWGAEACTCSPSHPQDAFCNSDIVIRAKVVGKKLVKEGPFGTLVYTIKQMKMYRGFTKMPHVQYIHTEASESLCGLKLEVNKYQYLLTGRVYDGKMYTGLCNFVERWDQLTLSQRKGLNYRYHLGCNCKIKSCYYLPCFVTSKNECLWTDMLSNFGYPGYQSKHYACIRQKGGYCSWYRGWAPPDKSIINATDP

SW1353 [2] = assay: Induction of TIMP3 protein level in human HTB-94 cells at 100 ug/ml incubated for 36 hrs by Western blotting analysis; format: functional, cell-based; details: dose 100.0 µg/ml
Outline: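 HTB94 cells (5×10^5/well) washed in serum-free DMEM and treated 36 h with 100 μg/mL in serum-free DMEM. Conditioned medium was TCA-precipitated and run on non-reducing 15% SDS-PAGE, then transferred to PVDF. TIMP-3 was detected with rabbit anti-TIMP-3 and an IRDye 800CW secondary by infrared imaging. Values are expressed as % of 100 μg/mL suramin-treated samples on the same blot. n = 3, mean ± SD.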

[3] = Induction of TIMP3 protein level in human HTB-94 cells incubated for 36 hrs by slot blotting analysis relative to 100 ug/ml suramin; format: functional, cell-based; details: SW1353, 36 h
Outline: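 Dose-response over 0–250 μg/mL for 36 h in serum-free DMEM using HTB94 cells (5×10^5/well). TIMP-3 in TCA-concentrated medium was measured by slot blot with anti-TIMP-3/IRDye 800CW detection, normalised to 100 μg/mL suramin on each blot. EC50 was fitted with a one-site specific binding model. n = 3, mean ± SD.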

SW1353 [4] = assay: Effect on LRP1 mRNA level in human HTB-94 cells at 50 to 200 ug/ml incubated for 36 hrs by RT-qPCR analysis; format: functional, cell-based; details: dose 50-200 µg/ml
Outline: (§1)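 HTB94 cells (5×10^5/well) plated overnight, washed three times, then treated with analogue (50–200 μg/mL) in serum-free DMEM for 36 h. RNA was isolated and transcripts quantified by RT-qPCR (ΔΔCt), normalised to RN18S1 and to untreated cells. n = 3, mean ± SD.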

SW1353 [5] = assay: Effect on ADAMTS4 mRNA level in human HTB-94 cells at 50 to 200 ug/ml incubated for 36 hrs by RT-qPCR analysis; format: functional, cell-based; details: dose 50-200 µg/ml; outline: as §1
SW1353 [6] = assay: Effect on ADAMTS5 mRNA level in human HTB-94 cells at 50 to 200 ug/ml incubated for 36 hrs by RT-qPCR analysis; format: functional, cell-based; details: dose 50-200 µg/ml; outline: as §1
SW1353 [7] = assay: Effect on MMP13 mRNA level in human HTB-94 cells at 50 to 200 ug/ml incubated for 36 hrs by RT-qPCR analysis; format: functional, cell-based; details: dose 50-200 µg/ml; outline: as §1
[8] = Cytotoxicity against porcine Chondrocyte assessed cell number at 100 ug/ml incubated for 3 days by MTS assay; format: toxicity, cell-based, Sus scrofa; details: pig, 72 h, dose 100 µg/ml, time 3 day
Outline: (§2)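 Primary porcine chondrocytes, released by pronase E then type II collagenase digestion of cartilage and plated at 10^4/well, were washed in serum-free DMEM. They were exposed to 100 μg/mL analogue, with or without IL-1β (10 ng/mL), for 3 days. Cell number was read by MTS against a twice freeze/thawed control. n = 3 biological replicates, mean ± SD.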

[9] = Cytotoxicity against porcine Chondrocyte assessed cell number at 100 ug/ml incubated for 3 days in presence of IL-1beta by MTS assay; format: toxicity, cell-based, Sus scrofa; details: pig, 72 h, dose 100 µg/ml, time 3 day; outline: as §2
[10] = Induction of TIMP3 protein level in human HTB-94 cells at 100 ug/ml incubated for 36 hrs by slot blotting analysis relative to suramin; format: functional, SW1353; details: dose 100 µg/ml
Outline: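 Serum-free 36 h treatment (100 μg/mL) of HTB94 cells (5×10^5/well). TCA-concentrated conditioned medium was slot-blotted onto nitrocellulose and probed with rabbit anti-TIMP-3 and an IRDye 800CW secondary, then imaged by infrared fluorescence. Pixel volume is expressed relative to 100 μg/mL suramin samples on the same blot (100%). n = 3, mean ± SD.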

Sus scrofa = species on record: Sus scrofa; assay: Inhibition of cartilage degradation in porcine cartilage explants assessed as inhibition of IL-1beta-induced aggrecan release at 100 ug/ml measured after 3 days by DMMB assay; format: functional, tissue-based; details: Cartilage tissue, dose 100.0 µg/ml, time 3.0 day
Outline: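 Porcine metacarpophalangeal cartilage explants (3–9-month-old pigs), rested 48 h after dissection, were washed and treated 72 h with IL-1β (10 ng/mL) plus 100 μg/mL analogue. Medium was DMEM with 0.1% FCS, amphotericin B and 10 mM HEPES. Aggrecan released into the medium was measured by DMMB assay. n = 3 biological × 2 technical replicates, mean ± SD.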

SW1353 [11] = assay: Cytotoxicity against human HTB-94 cells assessed as cell viability at 100 ug/ml measured after 36 h by MTS assay
SW1353 [12] = assay: Effect on TIMP3 mRNA level in human HTB-94 cells at 50 to 200 ug/ml incubated for 36 hrs by RT-qPCR analysis; format: functional, cell-based; details: dose 50-200 µg/ml; outline: as §1

Compound: O=C(Nc1cccc(C(=O)Nc2ccc(S(=O)(=O)O)c3cc(S(=O)(=O)O)cc(S(=O)(=O)O)c23)c1)Nc1cccc(C(=O)Nc2ccc(S(=O)(=O)O)c3cc(S(=O)(=O)O)cc(S(=O)(=O)O)c23)c1
- Kd [1]: 0.0265 µM

Compound: O=C(Nc1cc(C(=O)Nc2ccc(S(=O)(=O)O)cc2)cc(C(=O)Nc2ccc(S(=O)(=O)O)cc2)c1)Nc1cc(C(=O)Nc2ccc(S(=O)(=O)O)cc2)cc(C(=O)Nc2ccc(S(=O)(=O)O)cc2)c1
- Kd [1]: 0.00688 µM

Compound: Cc1ccc(C(=O)Nc2ccc(P(=O)(O)O)cc2P(=O)(O)O)cc1NC(=O)c1cccc(NC(=O)Nc2cccc(C(=O)Nc3cc(C(=O)Nc4ccc(P(=O)(O)O)cc4P(=O)(O)O)ccc3C)c2)c1
- Kd [1]: > 0.1 µM

Compound: O=C(Nc1ccc(C(=O)Nc2cc(S(=O)(=O)O)cc3cc(S(=O)(=O)O)cc(S(=O)(=O)O)c23)cc1)c1ccc([N+](=O)[O-])cc1
- Activity (SW1353 [2]): inactive

Compound: O=C(Nc1cc(S(=O)(=O)O)cc2cc(S(=O)(=O)O)cc(S(=O)(=O)O)c12)c1ccc([N+](=O)[O-])cc1
- Activity (SW1353 [2]): inactive

Compound: Nc1ccc(C(=O)Nc2cc(S(=O)(=O)O)cc3cc(S(=O)(=O)O)cc(S(=O)(=O)O)c23)cc1
- Activity (SW1353 [2]): inactive

Compound: O=C(Nc1ccc(C(=O)Nc2ccc(C(=O)Nc3ccc(S(=O)(=O)O)c4cc(S(=O)(=O)O)cc(S(=O)(=O)O)c34)cc2)cc1)Nc1ccc(C(=O)Nc2ccc(C(=O)Nc3ccc(S(=O)(=O)O)c4cc(S(=O)(=O)O)cc(S(=O)(=O)O)c34)cc2)cc1
- EC50 [3]: 17 µM

Compound: O=C(Nc1cccc(C(=O)Nc2cc(S(=O)(=O)O)cc3ccc(S(=O)(=O)O)cc23)c1)Nc1cccc(C(=O)Nc2cc(S(=O)(=O)O)cc3ccc(S(=O)(=O)O)cc23)c1
- Kd [1]: > 0.1 µM

Compound: Cc1ccc(C(=O)Nc2ccc(S(=O)(=O)O)c3cc(S(=O)(=O)O)cc(S(=O)(=O)O)c23)cc1NC(=O)c1cccc(NC(=O)Nc2cccc(C(=O)Nc3cc(C(=O)Nc4ccc(S(=O)(=O)O)c5cc(S(=O)(=O)O)cc(S(=O)(=O)O)c45)ccc3C)c2)c1 [SURAMIN]
- Activity (SW1353 [2]): Active
- EC50 [3]: 15 µM
- Activity (SW1353 [4]): inactive
- Activity (SW1353 [5]): inactive
- Activity (SW1353 [6]): inactive
- Activity (SW1353 [7]): inactive
- Activity [8]: Non-Toxic
- Activity [9]: Non-Toxic

Compound: O=C(Nc1cccc(C(=O)Nc2cc(C(=O)Nc3ccc(S(=O)(=O)O)c4cc(S(=O)(=O)O)cc(S(=O)(=O)O)c34)ccc2F)c1)Nc1cccc(C(=O)Nc2cc(C(=O)Nc3ccc(S(=O)(=O)O)c4cc(S(=O)(=O)O)cc(S(=O)(=O)O)c34)ccc2F)c1
- Kd [1]: 0.00155 µM

Compound: Nc1ccc(C(=O)Nc2ccc(C(=O)Nc3cc(S(=O)(=O)O)cc4cc(S(=O)(=O)O)cc(S(=O)(=O)O)c34)cc2)cc1
- Activity (SW1353 [2]): inactive

Compound: O=C(Nc1cc(C(=O)Nc2ccc(S(=O)(=O)O)cc2S(=O)(=O)O)cc(C(=O)Nc2ccc(S(=O)(=O)O)cc2S(=O)(=O)O)c1)Nc1cc(C(=O)Nc2ccc(S(=O)(=O)O)cc2S(=O)(=O)O)cc(C(=O)Nc2ccc(S(=O)(=O)O)cc2S(=O)(=O)O)c1
- Kd [1]: 0.00466 µM

Compound: O=C(Nc1ccc(C(=O)Nc2cccc(C(=O)Nc3cc(S(=O)(=O)O)cc4cc(S(=O)(=O)O)cc(S(=O)(=O)O)c34)c2)cc1)Nc1ccc(C(=O)Nc2cccc(C(=O)Nc3cc(S(=O)(=O)O)cc4cc(S(=O)(=O)O)cc(S(=O)(=O)O)c34)c2)cc1
- Activity [10]: -50%
- EC50 [3]: 17 µM
- inhibition (Sus scrofa): Active
- Activity (SW1353 [11]): Non-Toxic

Compound: O=C(Nc1cccc(C(=O)Nc2ccc(C(=O)Nc3cc(S(=O)(=O)O)cc4cc(S(=O)(=O)O)cc(S(=O)(=O)O)c34)cc2)c1)Nc1cccc(C(=O)Nc2ccc(C(=O)Nc3cc(S(=O)(=O)O)cc4cc(S(=O)(=O)O)cc(S(=O)(=O)O)c34)cc2)c1
- Activity [10]: -50%
- inhibition (Sus scrofa): Active
- Activity (SW1353 [11]): Non-Toxic

Compound: O=C(Nc1ccc(C(=O)Nc2ccc(C(=O)Nc3cc(S(=O)(=O)O)cc4cc(S(=O)(=O)O)cc(S(=O)(=O)O)c34)cc2)cc1)Nc1ccc(C(=O)Nc2ccc(C(=O)Nc3cc(S(=O)(=O)O)cc4cc(S(=O)(=O)O)cc(S(=O)(=O)O)c34)cc2)cc1
- Activity (SW1353 [2]): Active
- Activity [10]: 30%
- EC50 [3]: 19 µM
- Activity (SW1353 [12]): inactive
- Activity (SW1353 [4]): inactive
- Activity (SW1353 [5]): inactive
- Activity (SW1353 [6]): inactive
- Activity (SW1353 [7]): inactive
- Activity [8]: Non-Toxic
- Activity [9]: Non-Toxic
